Reference: PubChem BioAssay
Results filed as inconclusive are left out. Active and inactive are the calls of the source.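 The calls were made as follows, unless noted: active = viability at or below 27.92% in each of two runs, the all-compound median minus 4 SD; inconclusive = no clear call, values can overlap the other calls; inactive = the rest.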

What was measured:
[1] = S. cerevisiae growth inhibition in permissive medium (OD615), pilot counter-assay for S. cerevisiae lifespan shortening project, permissive growth control (AID 705;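 active = growth inhibition above 25% in both replicates, a cutoff set 3 SD above the mean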); details: OD615, 24 h, at 10 µM, active compounds read high
Outline: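 System: engineered DeaD yeast; Medium: permissive raffinose/galactose medium; Compound dosing: 10 µM single dose, 0.25% DMSO; Incubation: 4 h cell pre-growth, 24 h exposure at 30 °C; Technique: OD at 615 nm; Evaluation: growth inhibition from lowered OD615 after 24 h.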

[2] = S. cerevisiae growth inhibition in restrictive medium, OD615, pilot screen, restrictive growth control, yeast lifespan reduction project (AID 706;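 active = growth inhibition above a set limit, 3 SD over mean compound inhibition, in both replicates, cut at about 43% in these data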;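 also: modified DeaD lifespan yeast strain shifted to restrictive glucose medium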); details: OD615, 48 h, at 10 µM, active compounds read high
Outline: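 Material: modified S. cerevisiae; buffer or medium: CSMM-D glucose medium; doses: one concentration, 10 µM final, 0.25% DMSO; incubation: 48 h compound exposure at 30 °C; detection: optical density at 615 nm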

[3] = doxorubicin toxicity protection in MRP-1 cells – H69AR cells, CellTiter-Glo, duplicate, MRP-1 activator project, pilot screen (AID 807;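 active = viability increase at or above a cutoff of the median across tested compounds plus 3 SD, cut at about 8.5% in these data, passing the limit was not always enough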;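 also: compound pretreatment 18-22 h then 72 h combined with doxorubicin; 0% = doxorubicin alone and 100% = vehicle without doxorubicin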); details: H69AR viability with doxorubicin, CellTiter-Glo luminescence; at 10 µM; active compounds read high
[4] = viability of HCT116 without oncogenic beta-catenin – human colon tumor cells, pilot screen (AID 823;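 active = cell viability at or below a set limit in both duplicate runs, the limit being the all-compound median minus 4 SD, cut at about 23% in these data, passing the limit was not always enough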;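 also: 0% = wells killed by 20 µM Hyamine and 100% = untreated DMSO cell wells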); details: HCT116 beta-catenin knockout viability, CellTiter-Glo, 60 h; at 10 µM; active compounds read low
[5] = viability of PTEN-null HCT116 cells – cell-based, HCT116 clonal line, CellTiter-Glo, pilot screen (AID 824); details: HCT116 PTEN-deleted viability, 60 h, at 10 µM, active compounds read low;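 also: 0% = 20 µM Hyamine control and 100% = vehicle cell control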
[6] = RAM pathway blockade in budding yeast – dse1pr::URA3 reporter, 5-FOA selection, pilot screen (AID 869;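 active = inhibition over a set limit, the all-compound mean plus 3 SD, in both replicate runs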;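 also: 0% = DMSO wells with no growth and 100% = 10 µM 1-NA-PP1 with full growth; RAM network block rescues cells from 5-FOA so hits raise OD615 growth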); details: S. cerevisiae dse1pr::URA3 5-FOA growth, OD615, 2 d; at 10 µM; active compounds read high; strain carries analog-sensitive mutant Cbk1 kinase
[7] = RAM signaling pathway blockade in yeast – S. cerevisiae, Pdr1DBD-CYC8 efflux-inhibited sensitized strain, primary screen (AID 1298;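 active = RAM network inhibition above 8.4% in each of two replicates, 3 SD over the compound average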;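 also: 0% = DMSO untreated cells without growth and 100% = 10 µM 1-NA-PP1 full growth; higher means more yeast growth rescued from 5-FOA killing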); details: S. cerevisiae cbk1-as DSE1-URA3 strain, 5-FOA growth OD615, 2 d; at 50 µM; active compounds read high

Compound	growth inhibition [1]	growth inhibition [2]	viability increase [3]	viability [4]	viability [5]	inhibition [6]	RAM network inhibition [7]
O=C(CN1c2cccc3cccc(c23)S1(=O)=O)NCc1ccc2c(c1)OCO2	-1.29% (inactive)	-6.94% (inactive)	-3.03% (inactive)	89.2% (inactive)	82.6% (inactive)	1.05% (inactive)	5.12% (inactive)
Cc1ccc(C(=O)c2ccccc2C(=O)O)c(O)c1	-15.6% (inactive)	-4.92% (inactive)	0.69% (inactive)	94.8% (inactive)	106% (inactive)	0.835% (inactive)	5.69% (inactive)
CCc1ccc2[nH]cc(C(=O)OCCOC)c(=O)c2c1	-19.9% (inactive)	0.075% (inactive)	-1.15% (inactive)	88% (inactive)	87.5% (inactive)	1.91% (inactive)	1.6% (inactive)
N#CCCN1CCN(S(=O)(=O)c2ccc(S(=O)(=O)NCc3ccccc3)cc2)CC1	-3.28% (inactive)	-15.5% (inactive)	0.18% (inactive)	96% (inactive)	100% (inactive)	1.91% (inactive)	3.5% (inactive)
CS(=O)(=O)c1ccc2nc(NC(=O)C3CCCCC3)sc2c1	-0.52% (inactive)	-7.79% (inactive)	-7.36% (inactive)	72.2% (inactive)	77.3% (inactive)	0.96% (inactive)	0.41% (inactive)
CCOC(=O)CSc1nc2nc(C)cc(C)n2n1	4.15% (inactive)	6.3% (inactive)	-1.33% (inactive)	101% (inactive)	96% (inactive)	2.5% (inactive)	4.98% (inactive)
O=C(O)CCSc1nnc(-c2ccccc2)n1-c1ccccc1	4.3% (inactive)	50.6% (active)	0.8% (inactive)	94.4% (inactive)	98.3% (inactive)	1.48% (inactive)	0.72% (inactive)
Cc1c(NC(=O)OCCSc2nc(N(C)C)nc(N(C)C)n2)sc(=S)n1C	2.93% (inactive)	3.13% (inactive)	-0.48% (inactive)	83% (inactive)	76% (inactive)	2.92% (inactive)	1.79% (inactive)
CCN(CC)Cc1c[nH]c2c(C(=O)OC)cccc12	-11.4% (inactive)	-23.5% (inactive)	-4.51% (inactive)	101% (inactive)	94.9% (inactive)	2% (inactive)	-1.31% (inactive)
CC1CCCC(C)N1CCCNC(=O)c1cc2c(=O)n(C)c3ccccc3c2n1C (stereo unspecified)	-11.5% (inactive)	-10.6% (inactive)	-6.03% (inactive)	68.9% (inactive)	71.5% (inactive)	-0.625% (inactive)	2.26% (inactive)
Cc1ccc(C(=O)N(Cc2nc(-c3ccc(C)cc3)no2)C(C)C)cc1	-14.3% (inactive)	-18.5% (inactive)	0.77% (inactive)	100% (inactive)	94.5% (inactive)	1.33% (inactive)	5.26% (inactive)
COc1ccccc1CNc1ncnc2c1cnn2-c1ccccc1	-13.5% (inactive)	-7.05% (inactive)	-4.76% (inactive)	74.2% (inactive)	79% (inactive)	0.575% (inactive)	0.57% (inactive)
COc1ccc(-c2nc(CSCC(=O)N3CCC(C(N)=O)CC3)c(C)o2)cc1OC	-2.87% (inactive)	9.12% (inactive)	-0.52% (inactive)	106% (inactive)	98.3% (inactive)	0.78% (inactive)	-0.72% (inactive)
COc1ccc(Cl)cc1N(CC(=O)Nc1ccc2c(c1)OCO2)S(C)(=O)=O	-15.1% (inactive)	-11.7% (inactive)	-3.17% (inactive)	92.6% (inactive)	89.4% (inactive)	0.79% (inactive)	2.18% (inactive)
CN(C)S(=O)(=O)Nc1ccc2c(c1)Cc1ccccc1-2	-17.4% (inactive)	-9.69% (inactive)	-2.09% (inactive)	92.3% (inactive)	88.5% (inactive)	1% (inactive)	4.68% (inactive)
CC(C)OC(=O)CSc1nnc(-c2ccncc2)n1N	-8.12% (inactive)	-10.2% (inactive)	-2.11% (inactive)	97.5% (inactive)	97.1% (inactive)	1.8% (inactive)	3.83% (inactive)
Cn1c2ccc(Cl)cc2c2nc3ccccc3nc21	-12.8% (inactive)	-4% (inactive)	-5.07% (inactive)	74.7% (inactive)	76.6% (inactive)	7.62% (active)	12.6% (inactive)

Compound	growth inhibition [1]	growth inhibition [2]	viability increase [3]	viability [4]	viability [5]	inhibition [6]	RAM network inhibition [7]
Cc1noc(NS(=O)(=O)c2ccc(NC(=O)CSc3nc4c(cc3C#N)CCCC4)cc2)c1C	2.36% (inactive)	3.98% (inactive)	0.62% (inactive)	109% (inactive)	101% (inactive)	2.52% (inactive)	2.9% (inactive)
O=C(Cn1cc2c(n1)CCCC2)Nc1ccccc1Cl	-4.82% (inactive)	-3.03% (inactive)	-1.53% (inactive)	99.4% (inactive)	98.9% (inactive)	1.91% (inactive)	1.47% (inactive)
Clc1ccc(CCNc2ncnc3nc[nH]c23)cc1	12.7% (inactive)	48.5% (active)	0.89% (inactive)	74.7% (inactive)	77% (inactive)	-0.895% (inactive)	2.97% (inactive)
CCCCS(=O)CC(COCc1ccccc1)OC(=O)CSc1nc(C)cc(C)n1 (stereo unspecified)	-8.16% (inactive)	-22% (inactive)	-1.32% (inactive)	97.6% (inactive)	94.7% (inactive)	0.95% (inactive)	3.07% (inactive)
O=S(=O)(CCc1nnc(-c2ccccc2)o1)c1ccc2ccccc2c1	-16.3% (inactive)	-6.19% (inactive)	-1.86% (inactive)	89.8% (inactive)	91.8% (inactive)	1.96% (inactive)	10.4% (inactive)
COc1ccccc1N(CC(N)=O)S(=O)(=O)c1ccc(C)cc1	0.675% (inactive)	-2.73% (inactive)	-1.48% (inactive)	98.2% (inactive)	98% (inactive)	0.21% (inactive)	3.22% (inactive)
Cn1c(Cn2c(=O)sc3ccccc32)nnc1SCC(=O)Nc1ccc2c(c1)OCO2	-1.55% (inactive)	7.6% (inactive)	-5.8% (inactive)	105% (inactive)	99.6% (inactive)	2.34% (inactive)	3.46% (inactive)
Nn1c(SCc2ccccc2)nnc1-c1ccco1	-8.86% (inactive)	3.38% (inactive)	-3.7% (inactive)	99.2% (inactive)	93% (inactive)	0.67% (inactive)	-1.12% (inactive)
COCCNC(=O)CS(=O)(=O)Cc1nc(-c2ccc(C)cc2)oc1C	-7.2% (inactive)	-29% (inactive)	-0.43% (inactive)	95.1% (inactive)	95.3% (inactive)	-0.325% (inactive)	3.68% (inactive)
CCn1cc(C(=O)OCC(=O)Nc2c(C)n(C)n(-c3ccccc3)c2=O)c(=O)c2ccc(C)nc21	-11.8% (inactive)	-0.91% (inactive)	-0.65% (inactive)	97.6% (inactive)	95% (inactive)	0.195% (inactive)	0.21% (inactive)
N#CCCN1CCN(S(=O)(=O)c2ccc(S(=O)(=O)NC3CC3)cc2)CC1	-10.4% (inactive)	-5.2% (inactive)	0.24% (inactive)	103% (inactive)	99.6% (inactive)	0.68% (inactive)	3.16% (inactive)
CC1Cc2nc(SCC(=O)Nc3nccs3)n(Cc3ccccc3)c(=O)c2S1 (stereo unspecified)	4.49% (inactive)	8.66% (inactive)	-2.23% (inactive)	94.8% (inactive)	88.4% (inactive)	2.21% (inactive)	3.83% (inactive)
CCCC(=O)OCCNC(=O)c1cc2ccccc2oc1=O	-4.39% (inactive)	2.19% (inactive)	-0.74% (inactive)	102% (inactive)	90.2% (inactive)	0.64% (inactive)	2.41% (inactive)
COc1ccc(N)cc1C#N	-7.31% (inactive)	-5.58% (inactive)	-3.17% (inactive)	98.5% (inactive)	93.6% (inactive)	1.06% (inactive)	1.63% (inactive)
Cc1onc(-c2ccccc2)c1C(=O)Nc1sc2c(c1C#N)CCC2	3.88% (inactive)	4.25% (inactive)	-4.93% (inactive)	59.7% (inactive)	54.3% (inactive)	1.58% (inactive)	0.09% (inactive)
O=C(CNC(=O)c1ccccc1F)NC1CC1	-8.56% (inactive)	-2.84% (inactive)	-2.87% (inactive)	99.3% (inactive)	96.4% (inactive)	0.76% (inactive)	6.17% (inactive)
